21 compounds from ChEMBL document CHEMBL1127813, “Pseudopeptide inhibitors of Ras farnesyl-protein transferase” (J Med Chem, 1994) can be followed below.

Structures are written as SMILES. Calls of active or inactive are those of the source. No cut-off for these calls is given here. Where only a bound is given, the exact number is not on record here.

Assay [1] addresses Protein farnesyltransferase (Bos taurus, UniProt P29702+P49355). Description: Inhibitory activity against Ras Farnesyl Protein transferase from bovine brain. Summed up:
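FPTase purified from bovine brain (about 1 nM) incubated with [³H]FPP, recombinant Harvey-Ras and varying inhibitor concentrations. Protein was acid-precipitated and Ras-bound label counted by scintillation. IC50 is the concentration halving label incorporation relative to the no-inhibitor control, given as mean ± SEM with the number of determinations.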

The target of assay [2] is T1, Geranylgeranyl transferase type I (Bos taurus, UniProt P29702+Q5EAD5). Description: Inhibitory activity against bovine type-1 geranylgeranyl transferase. In kind it is protein-complex assay.
Assay [3] deals with NIH3T3. Description: The cytotoxic endpoint, the highest nontoxic concentration for cultured NIH3T3 cells. The conditions noted are these: Mus musculus. In kind it is functional, cell-based. Summed up: (§1)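 NIH3T3 fibroblasts exposed to compound for 48 h; viability read by MTT staining. Endpoint is the highest concentration tolerated without toxicity. Top concentration tested was 100 μM for most compounds; one lactone was dosed up to 1 mM.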

Assay [4] deals with T2, Protein farnesyltransferase (Mus musculus) (UniProt Q61239+Q8K2I1). Briefly: Inhibition of v-ras posttranslational processing in NIH3T3 cells at 10 uM. In kind it is cell-based. Summed up:
(§2)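 NIH 3T3 cells expressing viral Ha-ras were metabolically labeled with [³⁵S]methionine while exposed to compound or solvent control. Cells were lysed after 24 h and Ras was immunoprecipitated to assess posttranslational processing. Scored as percent inhibition of processing; +++ means ≥90% inhibition. Lovastatin 15 μM was the reference.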

Assay [5] concerns the target T2, Protein farnesyltransferase (Mus musculus). Description: Inhibition of v-ras posttranslational processing in NIH3T3 cells at 100 uM. It counts as cell-based. The method in brief:
as §2

For assay [6], the target named is T1, Geranylgeranyl transferase type I. Description: In vitro inhibition of bovine type-1 geranylgeranyl transferase. In kind it is protein-complex assay.
The target in assay [7] is T2, Protein farnesyltransferase (Mus musculus). Briefly: Inhibition of v-ras posttranslational processing in NIH3T3 cells at 5 uM (No inhibition). It counts as cell-based. Summed up:
as §2

Assay [8] deals with NIH3T3. Description: Highest nontoxic concentration in NIH3T3 cells. It counts as functional, cell-based. The conditions noted are these: Mus musculus. Summed up:
as §1

Assay [9] is described as follows: The binding affinity against Ras protein.
In assay [10] the target is T2, Protein farnesyltransferase (Mus musculus). Briefly: Inhibition of v-ras posttranslational processing in NIH3T3 cells (No inhibition). It counts as cell-based. The method in brief: as §2
Assay [11] shares this target. Description: Inhibition of v-ras posttranslational processing in NIH3T3 cells at 1 uM. In kind it is cell-based. Summed up: as §2
Assay [12] has the same target. Description: Inhibition of v-ras posttranslational processing in NIH3T3 cells at 15 uM. It counts as cell-based. Summed up:
as §2

Consider `CC[C@H](C)[C@H](NC(=O)[C@@H](N)CS)C(=O)N[C@@H](Cc1ccccc1)C(=O)N[C@@H](CCSC)C(=O)O`, for which the IC50 (usually the midpoint of a concentration-inhibition curve) in assay [1] is 27 nM; in [2] it was 300000 nM.
In the case of `CC[C@H](C)[C@H](NCCCS)C(=O)N[C@@H](Cc1ccccc1)C(=O)N[C@@H](CCSC)C(=O)O`, the values for the IC50 in assay [1] and in [2] were 50 nM and more than 10000 nM, respectively.
As to `CCOC(=O)[C@H](CCSC)NC(=O)[C@H](Cc1ccccc1)NC(=O)[C@@H](NCC(N)CS)C(C)CC` (stereo partly specified), the Concentration in [3] worked out at 10 µM. Also, the inhibition (as a rule, the relative decrease from the control value, in per cent) in assay [4] came to 10%.
Regarding `CC[C@H](C)[C@H](NC[C@@H](N)CS)C(=O)N[C@H](C(=O)N[C@H]1CCOC1=O)[C@@H](C)CC`, the inhibition in assay [5] amounted to 30%. The same compound had a Concentration in [3] of more than 100 µM.
With `CC[C@H](C)[C@H](NC(=O)[C@@H](NC[C@@H](N)CS)C(C)C)C(=O)N[C@@H](CCSC)C(=O)O`, the IC50 in assay [1] is 7 nM; in assay [2] it was 28 nM.
For the compound `CC[C@@H](C)[C@H](NC[C@@H](NC[C@@H](N)CS)[C@H](C)CC)C(=O)N[C@H]1CCOC1=O`, the inhibition in assay [5] was more than 90%. In assay [3], this compound showed a Concentration of more than 1000 µM.
In the case of `CCC(C)[C@H](NCC(N)CS)C(=O)N[C@H](CN[C@@H](CCSC)C(=O)O)Cc1ccccc1` (stereo partly specified), the IC50 in [6] is 1100 nM; in assay [1], 140 nM.
The like results for `CCC(C)[C@@H](CN[C@@H](Cc1ccccc1)C(=O)N[C@@H](CCSC)C(=O)O)NCCCS` (stereo partly specified) were, in that order, more than 10000 nM and 400 nM.
Turning to `CCC(C)[C@H](NCC(N)CS)C(=O)N[C@@H](Cc1ccccc1)C(=O)N[C@@H](CCSC)C(=O)OCc1ccccc1` (stereo partly specified), the inhibition result in assay [7] was “inactive”. The compound also came in with a Concentration in [8] of 5 µM.
In turn, `CC[C@H](C)[C@H](NC(=O)[C@@H](NC(=O)[C@@H](N)CS)[C@@H](C)CC)C(=O)N[C@@H](CCO)C(=O)O` registered an IC50 in assay [1] of 330 nM.
In [1], `CC[C@H](C)[C@H](NC(=O)[C@@H](NC[C@@H](N)CS)C(C)C)C(=O)N[C@@H](CC(C)C)C(=O)O` registered an IC50 of 550 nM.
In the case of `CCCCCCCCCCOC(=O)[C@H](CCSC)NC(=O)[C@H](Cc1ccccc1)NC(=O)[C@@H](NCC(N)CS)C(C)CC` (stereo partly specified), the Concentration in assay [8] is 2 µM.
`CC[C@H](C)[C@H](NC(=O)[C@@H](NC(=O)[C@@H](N)CS)C(C)C)C(=O)N[C@@H](CCSC)C(=O)O`: the IC50 in assay [1] stood at 165 nM; in assay [2] it was 49000 nM.
Regarding `CC[C@H](C)[C@H](NC[C@@H](N)CS)C(=O)N[C@@H](Cc1ccccc1)C(=O)N[C@@H](CCSC)C(=O)O`, the figures for the IC50 in [1] and in [2] were 18 nM and 310 nM, respectively. This compound showed an inhibition in [5] of 10%. Moreover, the Concentration in assay [3] is more than 100 µM.
Regarding `CC[C@H](C)[C@H](NC[C@@H](NC[C@@H](N)CS)[C@@H](C)CC)C(=O)N[C@@H](CCO)C(=O)O`, affinity in [9] was put at a Ki of 20 nM. Besides, the IC50 in assay [1] came out at 20 nM; in [2], 45000 nM. Further, in assay [10], the inhibition result is “inactive”. In [3], the Concentration was more than 100 µM.
`CCC(C)[C@@H](CN[C@@H](Cc1ccccc1)C(=O)N[C@@H](CCSC)C(=O)OC)NCC(N)CS` (stereo partly specified) came in with an inhibition in [11] of 10%. In assay [3], this compound returned a Concentration of 1 µM.
For the compound `CCC(C)[C@@H](CN[C@@H](Cc1ccccc1)C(=O)N[C@@H](CCSC)C(=O)O)NCC(N)CS` (stereo partly specified), the half-maximal inhibitory concentration (IC50) is 5750 nM in assay [6] and 4.8 nM in [1]. The compound further showed an inhibition in [5] of 30%. The compound further displayed a Concentration in [3] of more than 100 µM.
As to `CC[C@H](C)[C@H](NC(=O)[C@@H](NCCCS)C(C)C)C(=O)N[C@@H](CCSC)C(=O)O`, the values for the IC50 in assay [1] and in [2] were 29 nM and 2200 nM, respectively.
Turning to `CC[C@H](C)[C@H](NC[C@@H](N)CS)C(=O)N[C@H](C(=O)N[C@@H](CCO)C(=O)O)[C@@H](C)CC`, the half-inhibitory concentration (IC50) is 42 nM in assay [1] and 8000 nM in assay [2]. For the same compound, the inhibition result in assay [10] was “inactive”. In addition, the Concentration in assay [3] is more than 100 µM.
As to `CCC(C)[C@H](NC[C@@H](NC(=O)[C@@H](N)CS)C(C)CC)C(=O)N[C@@H](CCO)C(=O)O` (stereo partly specified), the IC50 in [1] came to 150 nM.
`CC[C@H](C)C(=O)O[C@H]1C[C@@H](C)C=C2C=C[C@H](C)[C@H](CC[C@@H]3C[C@@H](O)CC(=O)O3)[C@H]21` registered an inhibition in [12] of more than 90%.
